Columns and labels:
Rattus norvegicus [1] = test: Kaliuretic effect was evaluated in the conscious female rat by natriuretic assay involving metabolic caging at dose 30 mg/kg; type: functional
Method in brief: (§1)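 Rats housed singly in metabolic cages 1-2 days beforehand and acclimated to oral gavage with 3 mL/kg tap water; food and water withdrawn 2 h pre-test. Oral saline volume load, 25 mL/kg, then compound by gavage as 1% CMC suspension (1 mL/kg); 1% CMC vehicle control. Six rats per group. 5 h urine collected; volume, Na+, K+ measured. Outliers >2 SD removed; ANOVA, Scheffe F test.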

Rattus norvegicus [2] = test: Kaliuretic effect was evaluated in the conscious female rat by natriuretic assay involving metabolic caging at dose 50 mg/kg; type: functional; method in brief: as §1
Rattus norvegicus [3] = test: Natriuretic effect was evaluated in the conscious female rat by natriuretic assay involving metabolic caging at dose 30 mg/kg; type: functional; method in brief: as §1
Rattus norvegicus [4] = test: Kaliuretic effect was evaluated in the conscious female rat by natriuretic assay involving metabolic caging at dose 10 mg/kg; type: functional; method in brief: as §1
Rattus norvegicus [5] = test: Natriuretic effect was evaluated in the conscious female rat by natriuretic assay involving metabolic caging at dose 50 mg/kg; type: functional; method in brief: as §1
Rattus norvegicus [6] = test: Diuretic effect was evaluated in the conscious female rat by natriuretic assay involving metabolic caging at dose 30 mg/kg; type: functional, Urine; method in brief: as §1
Rattus norvegicus [7] = test: Diuretic effect was evaluated in the conscious female rat by natriuretic assay involving metabolic caging at dose 50 mg/kg; type: functional, Urine; method in brief: as §1
Rattus norvegicus [8] = test: Natriuretic effect was evaluated in the conscious female rat by natriuretic assay involving metabolic caging at dose 10 mg/kg; type: functional; method in brief: as §1
Rattus norvegicus [9] = test: Diuretic effect was evaluated in the conscious female rat by natriuretic assay involving metabolic caging at dose 10 mg/kg; type: functional, Urine; method in brief: as §1
Rattus norvegicus [10] = test: Kaliuretic effect was evaluated in the conscious female rat by natriuretic assay involving metabolic caging at dose 20 mg/kg; type: functional; method in brief: as §1
Rattus norvegicus [11] = test: Natriuretic effect was evaluated in the conscious female rat by natriuretic assay involving metabolic caging at dose 20 mg/kg; type: functional; method in brief: as §1
Rattus norvegicus [12] = test: Diuretic effect was evaluated in the conscious female rat by natriuretic assay involving metabolic caging at dose 20 mg/kg; type: functional, Urine; method in brief: as §1
Rattus norvegicus [13] = test: Kaliuretic effect was evaluated in the conscious female rat by natriuretic assay involving metabolic caging at dose 5 mg/kg; type: functional; method in brief: as §1
Rattus norvegicus [14] = test: Natriuretic effect was evaluated in the conscious female rat by natriuretic assay involving metabolic caging at dose 5 mg/kg; type: functional; method in brief: as §1
Rattus norvegicus [15] = test: Diuretic effect was evaluated in the conscious female rat by natriuretic assay involving metabolic caging at dose 5 mg/kg; type: functional, Urine; method in brief: as §1

| SMILES | Kaliuretic activity (Rattus norvegicus [1]) [µM/g] | Kaliuretic activity (Rattus norvegicus [2]) [µM/g] | Natriuretic activity (Rattus norvegicus [3]) [µM/g] | Kaliuretic activity (Rattus norvegicus [4]) [µM/g] | Natriuretic activity (Rattus norvegicus [5]) [µM/g] | Diuretic activity (Rattus norvegicus [6]) [mL/g] | Diuretic activity (Rattus norvegicus [7]) [mL/g] | Natriuretic activity (Rattus norvegicus [8]) [µM/g] | Diuretic activity (Rattus norvegicus [9]) [mL/g] | Kaliuretic activity (Rattus norvegicus [10]) [µM/g] | Natriuretic activity (Rattus norvegicus [11]) [µM/g] | Diuretic activity (Rattus norvegicus [12]) [mL/g] | Kaliuretic activity (Rattus norvegicus [13]) [µM/g] | Natriuretic activity (Rattus norvegicus [14]) [µM/g] | Diuretic activity (Rattus norvegicus [15]) [mL/g] |
| --- | --- | --- | --- | --- | --- | --- | --- | --- | --- | --- | --- | --- | --- | --- | --- |
| CCOC(=O)CN1C(=O)[C@H](O)[C@H](c2ccc(OC)cc2)Sc2ccccc21 | <0.75 | 1 | <1.6 | <1.1 | <1.25 | 1.5 | 1.3 | <2 | 1.7 | – | – | – | – | – | – |
| COc1ccc([C@@H]2Sc3ccccc3N(CCO)C(=O)[C@@H]2OC(C)=O)cc1 | – | – | – | 0.7 | – | – | – | <1.25 | 1.3 | <0.67 | <1.35 | 1.28 | – | – | – |
| COc1ccc([C@@H]2Sc3ccccc3N(CC(=O)O)C(=O)[C@@H]2OC(C)=O)cc1 | 1.2 | 1.25 | <2.1 | <0.9 | 1.7 | 2.25 | 2.1 | <2 | 1.92 | <1.08 | <1.55 | 1.75 | – | – | – |
| COc1ccc([C@@H]2Sc3ccccc3N(CCN(C)C)C(=O)[C@@H]2OC(C)=O)cc1 [DILTIAZEM] | – | – | – | <0.8 | – | – | – | <1.4 | 1.6 | 0.7 | <1.6 | 1.8 | – | – | – |
| NS(=O)(=O)c1cc(C(=O)O)c(NCc2ccco2)cc1Cl [FUROSEMIDE] | <1.6 | – | <2.5 | – | – | 2.6 | – | – | – | <1.1 | <1.1 | 1.3 | – | – | – |
| COc1ccc([C@@H]2Sc3ccccc3N(CCO)C(=O)[C@@H]2O)cc1 | – | <0.8 | – | 1.1 | <0.9 | – | 1.6 | <2.5 | 2.1 | <1.05 | <1.9 | 1.8 | 1 | <1.6 | 1.7 |
| COc1ccc([C@@H]2Sc3ccccc3N(CCO)C[C@@H]2O)cc1 | <0.9 | 0.97 | <1.6 | <1 | <1.65 | 1.75 | 1.6 | <2 | 1.7 | – | – | – | – | – | – |
| COc1ccc([C@@H]2Sc3ccccc3N(CCOC(C)=O)C(=O)[C@@H]2OC(C)=O)cc1 | – | <0.7 | – | <0.95 | <1.55 | – | 1.3 | <1.35 | 1.3 | – | – | – | – | – | – |
| COc1ccc([C@@H]2Sc3ccccc3N(CC(=O)O)C(=O)[C@@H]2O)cc1 | 1.07 | 1.23 | <2.1 | 1.1 | <1.95 | 2.1 | 1.85 | <2 | 2 | 1.15 | <1.6 | 1.7 | – | – | – |
